# Measured values: the M2OR odorant receptor database
# Tests used:
# Settings in all cases: stereoisomer not certain
# [1] = molecular target: T1, UniProt L7MU75
# T1 sequence (whole entry): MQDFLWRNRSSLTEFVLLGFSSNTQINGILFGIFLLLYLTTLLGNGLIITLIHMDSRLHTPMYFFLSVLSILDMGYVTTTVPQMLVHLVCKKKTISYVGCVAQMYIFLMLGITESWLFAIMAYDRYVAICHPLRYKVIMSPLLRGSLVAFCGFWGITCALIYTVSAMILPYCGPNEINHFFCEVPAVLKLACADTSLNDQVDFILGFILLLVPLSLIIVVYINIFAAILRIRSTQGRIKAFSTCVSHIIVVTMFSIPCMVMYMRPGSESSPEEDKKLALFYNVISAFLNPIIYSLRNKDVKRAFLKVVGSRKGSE
# How it was run: (§1)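 Each receptor–molecule pair is labelled responsive or non-responsive (inactive) according to whether the original authors judged the measured signal statistically different from baseline. The data were taken from the main text and supplementary material of published papers and checked for typos and inconsistencies. Assay methods differed by source, with transient luciferase assays in mammalian cell lines being common.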
# [2] = molecular target: T2, UniProt L7N210
# T2 sequence (whole entry): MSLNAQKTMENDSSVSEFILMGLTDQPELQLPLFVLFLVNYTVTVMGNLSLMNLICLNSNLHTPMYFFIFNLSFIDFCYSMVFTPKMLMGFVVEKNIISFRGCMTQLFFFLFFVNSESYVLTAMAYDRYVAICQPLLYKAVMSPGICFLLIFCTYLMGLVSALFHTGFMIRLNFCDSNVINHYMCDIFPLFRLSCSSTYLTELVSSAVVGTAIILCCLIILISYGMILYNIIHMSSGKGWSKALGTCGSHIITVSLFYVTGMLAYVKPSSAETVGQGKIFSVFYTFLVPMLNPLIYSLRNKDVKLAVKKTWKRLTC
# How it was run: as §1
# [3] = molecular target: T3, UniProt Q3KPB0
# T3 sequence (whole entry): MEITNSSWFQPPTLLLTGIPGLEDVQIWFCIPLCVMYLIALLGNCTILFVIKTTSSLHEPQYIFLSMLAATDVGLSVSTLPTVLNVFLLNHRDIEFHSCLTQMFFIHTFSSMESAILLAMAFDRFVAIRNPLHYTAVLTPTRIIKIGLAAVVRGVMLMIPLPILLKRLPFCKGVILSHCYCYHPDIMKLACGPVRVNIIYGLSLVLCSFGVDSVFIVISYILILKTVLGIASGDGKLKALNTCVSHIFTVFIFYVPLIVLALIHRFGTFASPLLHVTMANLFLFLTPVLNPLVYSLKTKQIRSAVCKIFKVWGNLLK
# How it was run: as §1
# [4] = molecular target: T4, UniProt Q3U0P3
# T4 sequence (whole entry): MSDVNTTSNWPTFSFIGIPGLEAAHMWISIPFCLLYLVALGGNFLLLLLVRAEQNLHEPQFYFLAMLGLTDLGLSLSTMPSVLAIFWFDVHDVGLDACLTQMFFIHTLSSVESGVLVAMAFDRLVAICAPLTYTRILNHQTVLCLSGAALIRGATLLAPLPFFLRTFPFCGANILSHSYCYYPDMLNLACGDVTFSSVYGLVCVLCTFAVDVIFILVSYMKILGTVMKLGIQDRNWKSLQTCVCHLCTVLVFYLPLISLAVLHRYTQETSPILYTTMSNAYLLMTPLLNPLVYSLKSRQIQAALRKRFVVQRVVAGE
# How it was run: as §1
# [5] = molecular target: T5, UniProt Q7TQU8
# T5 sequence (whole entry): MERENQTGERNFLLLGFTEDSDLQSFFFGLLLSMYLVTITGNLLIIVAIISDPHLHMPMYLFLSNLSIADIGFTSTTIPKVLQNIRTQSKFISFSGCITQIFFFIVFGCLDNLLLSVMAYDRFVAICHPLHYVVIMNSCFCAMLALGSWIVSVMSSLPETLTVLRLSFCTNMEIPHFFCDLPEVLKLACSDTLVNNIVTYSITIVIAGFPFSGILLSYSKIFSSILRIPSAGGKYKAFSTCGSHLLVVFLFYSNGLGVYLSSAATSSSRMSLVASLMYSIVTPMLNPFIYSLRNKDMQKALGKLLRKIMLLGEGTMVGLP
# How it was run: as §1
# [6] = molecular target: T6, UniProt Q7TR79
# T6 sequence (whole entry): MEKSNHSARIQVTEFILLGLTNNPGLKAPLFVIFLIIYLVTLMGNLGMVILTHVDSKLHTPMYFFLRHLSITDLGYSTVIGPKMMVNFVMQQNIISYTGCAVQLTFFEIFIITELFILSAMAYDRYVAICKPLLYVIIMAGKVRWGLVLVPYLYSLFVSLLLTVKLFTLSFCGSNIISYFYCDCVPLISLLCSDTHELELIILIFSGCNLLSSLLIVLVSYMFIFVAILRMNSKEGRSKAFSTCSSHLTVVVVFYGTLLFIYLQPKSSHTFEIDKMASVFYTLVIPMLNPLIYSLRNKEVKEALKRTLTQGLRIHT
# How it was run: as §1
# [7] = molecular target: T7, UniProt Q7TRM0
# T7 sequence (whole entry): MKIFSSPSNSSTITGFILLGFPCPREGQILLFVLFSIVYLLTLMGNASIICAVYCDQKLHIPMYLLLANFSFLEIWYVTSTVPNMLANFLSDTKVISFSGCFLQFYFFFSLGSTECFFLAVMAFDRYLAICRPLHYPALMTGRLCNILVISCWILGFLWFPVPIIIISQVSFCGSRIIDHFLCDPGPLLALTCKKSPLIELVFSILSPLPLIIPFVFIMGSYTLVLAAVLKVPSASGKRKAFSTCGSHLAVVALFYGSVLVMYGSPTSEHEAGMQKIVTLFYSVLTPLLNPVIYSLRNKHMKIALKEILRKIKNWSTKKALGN
# How it was run: as §1
# [8] = molecular target: T8, UniProt Q7TRN9
# T8 sequence (whole entry): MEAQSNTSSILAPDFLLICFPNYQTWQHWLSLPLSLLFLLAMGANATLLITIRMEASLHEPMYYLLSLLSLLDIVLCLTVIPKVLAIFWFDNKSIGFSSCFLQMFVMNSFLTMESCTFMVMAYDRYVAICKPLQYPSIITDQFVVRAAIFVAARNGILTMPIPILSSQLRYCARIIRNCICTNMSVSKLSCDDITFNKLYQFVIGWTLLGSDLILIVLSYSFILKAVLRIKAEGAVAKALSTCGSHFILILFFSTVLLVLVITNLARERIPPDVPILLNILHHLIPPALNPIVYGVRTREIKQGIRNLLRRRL
# How it was run: as §1
# [9] = molecular target: T9, UniProt L7N0P5
# T9 sequence (whole entry): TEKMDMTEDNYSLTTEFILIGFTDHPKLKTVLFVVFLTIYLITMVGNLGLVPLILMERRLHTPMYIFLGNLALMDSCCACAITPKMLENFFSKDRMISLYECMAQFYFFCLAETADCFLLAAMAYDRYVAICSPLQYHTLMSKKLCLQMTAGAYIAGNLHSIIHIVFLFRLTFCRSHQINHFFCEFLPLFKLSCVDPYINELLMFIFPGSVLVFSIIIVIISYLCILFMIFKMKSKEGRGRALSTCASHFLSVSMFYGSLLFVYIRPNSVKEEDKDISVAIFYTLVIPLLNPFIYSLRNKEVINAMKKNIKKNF
# How it was run: as §1
# [10] = molecular target: T10, UniProt Q7TQV4
# T10 sequence (whole entry): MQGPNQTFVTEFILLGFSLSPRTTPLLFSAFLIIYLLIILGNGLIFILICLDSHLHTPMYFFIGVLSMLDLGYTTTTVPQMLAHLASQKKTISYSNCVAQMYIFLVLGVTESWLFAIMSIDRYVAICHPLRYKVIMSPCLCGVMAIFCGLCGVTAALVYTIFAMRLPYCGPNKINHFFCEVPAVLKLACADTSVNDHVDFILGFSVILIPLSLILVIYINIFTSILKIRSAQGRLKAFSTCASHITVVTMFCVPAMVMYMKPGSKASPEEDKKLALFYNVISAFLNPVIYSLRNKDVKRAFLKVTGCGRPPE
# How it was run: as §1
# [11] = molecular target: T11, UniProt Q7TR71
# T11 sequence (whole entry): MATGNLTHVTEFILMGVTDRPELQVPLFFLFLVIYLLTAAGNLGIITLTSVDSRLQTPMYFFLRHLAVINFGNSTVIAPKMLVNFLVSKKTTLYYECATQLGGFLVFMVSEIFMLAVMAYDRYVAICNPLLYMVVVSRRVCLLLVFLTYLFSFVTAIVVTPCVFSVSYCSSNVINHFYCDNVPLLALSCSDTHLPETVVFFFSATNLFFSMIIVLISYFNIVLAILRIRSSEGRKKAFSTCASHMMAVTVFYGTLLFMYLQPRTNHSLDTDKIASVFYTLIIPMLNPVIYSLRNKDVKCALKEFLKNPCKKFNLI
# How it was run: as §1
# [12] = molecular target: T12, UniProt Q7TRA3
# T12 sequence (whole entry): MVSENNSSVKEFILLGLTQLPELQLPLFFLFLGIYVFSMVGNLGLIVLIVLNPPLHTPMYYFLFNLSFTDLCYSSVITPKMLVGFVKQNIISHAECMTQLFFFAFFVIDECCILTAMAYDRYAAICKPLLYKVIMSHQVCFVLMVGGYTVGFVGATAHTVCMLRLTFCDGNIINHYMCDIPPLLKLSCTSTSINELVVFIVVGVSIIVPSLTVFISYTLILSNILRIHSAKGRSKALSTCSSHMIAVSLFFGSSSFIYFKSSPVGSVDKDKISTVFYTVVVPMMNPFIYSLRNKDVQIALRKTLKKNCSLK
# How it was run: as §1
# [13] = molecular target: T13, UniProt Q7TRE4
# T13 sequence (whole entry): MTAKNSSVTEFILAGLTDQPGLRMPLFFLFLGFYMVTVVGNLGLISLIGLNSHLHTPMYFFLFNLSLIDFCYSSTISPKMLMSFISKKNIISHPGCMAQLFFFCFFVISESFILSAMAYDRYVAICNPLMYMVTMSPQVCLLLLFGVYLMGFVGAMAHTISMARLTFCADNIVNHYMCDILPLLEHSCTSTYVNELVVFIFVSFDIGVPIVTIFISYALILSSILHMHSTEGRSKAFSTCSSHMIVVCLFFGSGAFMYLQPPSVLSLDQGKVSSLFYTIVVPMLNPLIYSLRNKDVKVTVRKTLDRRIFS
# How it was run: as §1
# [14] = molecular target: UniProt Q7TQR7
# Sequence of UniProt Q7TQR7 (Q7TQR7 as listed by the source): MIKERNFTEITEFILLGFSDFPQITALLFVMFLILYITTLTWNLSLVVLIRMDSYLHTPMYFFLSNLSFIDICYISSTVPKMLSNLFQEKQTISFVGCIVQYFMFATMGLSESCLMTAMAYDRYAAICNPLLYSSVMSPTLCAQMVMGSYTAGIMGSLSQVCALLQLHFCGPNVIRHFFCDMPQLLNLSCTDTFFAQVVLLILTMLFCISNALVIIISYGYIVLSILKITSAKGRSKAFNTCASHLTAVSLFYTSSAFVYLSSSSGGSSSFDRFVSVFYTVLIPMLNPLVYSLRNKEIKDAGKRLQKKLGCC
# How it was run: as §1
# [15] = molecular target: UniProt Q7TQR9
# Sequence of UniProt Q7TQR9 (Q7TQR9 as listed by the source): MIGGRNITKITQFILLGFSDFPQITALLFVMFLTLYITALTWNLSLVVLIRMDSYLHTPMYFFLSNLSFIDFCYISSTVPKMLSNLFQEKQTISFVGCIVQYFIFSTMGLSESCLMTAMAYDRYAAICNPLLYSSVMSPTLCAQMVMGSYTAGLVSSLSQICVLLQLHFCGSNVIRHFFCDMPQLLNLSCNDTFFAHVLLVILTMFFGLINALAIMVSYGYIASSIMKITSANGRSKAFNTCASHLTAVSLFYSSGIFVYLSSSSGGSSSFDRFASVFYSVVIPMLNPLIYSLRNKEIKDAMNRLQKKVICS
# How it was run: as §1
# 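Also: active if original authors judged signal statistically different from baseline.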
smiles,measurement,setting,value
O=C([O-])CCCCCCCC(=O)[O-].[H+].[H+],odorant receptor agonist call,[1],inactive
same,odorant receptor agonist call,[2],inactive
same,odorant receptor agonist call,[3],inactive
same,odorant receptor agonist call,[4],inactive
same,odorant receptor agonist call,[5],inactive
same,odorant receptor agonist call,[6],inactive
same,odorant receptor agonist call,[7],inactive
same,odorant receptor agonist call,[8],inactive
CC(=O)c1nccnc1C,odorant receptor agonist call,[9],active
Cc1cncc(C)n1,odorant receptor agonist call,[9],active
CCCC(C)=O,odorant receptor agonist call,[1],inactive
same,odorant receptor agonist call,[2],inactive
same,odorant receptor agonist call,[10],inactive
same,odorant receptor agonist call,[11],inactive
same,odorant receptor agonist call,[12],inactive
same,odorant receptor agonist call,[13],inactive
CCCCOC(=O)C(C)OC(=O)CCC (stereo not drawn),odorant receptor agonist call,[2],inactive
same,odorant receptor agonist call,[10],inactive
same,odorant receptor agonist call,[11],inactive
same,odorant receptor agonist call,[12],inactive
same,odorant receptor agonist call,[13],inactive
COC1=C(C)OC(C)C1=O (stereo not drawn),odorant receptor agonist call,[9],inactive
O=C(OCc1ccccc1)c1ccccc1O,odorant receptor agonist call,[1],inactive
same,odorant receptor agonist call,[2],inactive
same,odorant receptor agonist call,[4],inactive
same,odorant receptor agonist call,[5],inactive
same,odorant receptor agonist call,[6],inactive
O=C(O)CCCCCC(=O)O,odorant receptor agonist call,[7],inactive
same,odorant receptor agonist call,[8],inactive
O=C([O-])CCCCCCC(=O)[O-].[H+].[H+],odorant receptor agonist call,[1],inactive
same,odorant receptor agonist call,[2],inactive
same,odorant receptor agonist call,[3],inactive
same,odorant receptor agonist call,[4],inactive
same,odorant receptor agonist call,[5],inactive
same,odorant receptor agonist call,[6],inactive
same,odorant receptor agonist call,[7],inactive
same,odorant receptor agonist call,[8],inactive
CCCO,odorant receptor agonist call,[1],inactive
same,odorant receptor agonist call,[2],inactive
same,odorant receptor agonist call,[4],inactive
same,odorant receptor agonist call,[5],inactive
same,odorant receptor agonist call,[6],inactive
O=C([O-])CCCCC(=O)[O-].[H+].[H+],odorant receptor agonist call,[7],inactive
same,odorant receptor agonist call,[8],inactive
C=Cc1cnccn1,odorant receptor agonist call,[9],active
O=C(O)CCCBr,odorant receptor agonist call,[7],inactive
same,odorant receptor agonist call,[8],inactive
CCC(C(=O)O)c1ccccc1 (stereo not drawn),odorant receptor agonist call,[1],inactive
same,odorant receptor agonist call,[2],inactive
same,odorant receptor agonist call,[10],inactive
same,odorant receptor agonist call,[11],inactive
same,odorant receptor agonist call,[12],inactive
same,odorant receptor agonist call,[13],inactive
Cc1cnc(C)c(C)n1,odorant receptor agonist call,[9],active
Cc1cnccn1,odorant receptor agonist call,[9],active
CC1CCCCCCCCCCCCC(=O)C1 (stereo not drawn),odorant receptor agonist call,[14],inactive
same,odorant receptor agonist call,[15],inactive
CC1=NC(C)C(C)S1 (stereo not drawn),odorant receptor agonist call,[9],active
